Bioassay records (PubChem)
This is a sample that favours compounds with a hit; in the whole collection about 4.2% have one here.
OX1R antag-1: antagonists of human orexin 1 receptor (OX1R) | 330,000 compounds, 1.8% hits | inhibition, % at 6.6 µM | O43613 | OX1R-expressing cells, FRET antagonist read-out; in the data active = inhibition mostly above about 38%, no sharp cut-off; inactive = mostly below about 40%
OX1R antag-2: antagonists of human orexin 1 receptor; 330,000 compounds, 0.43% hits; inhibition, % at 5 µM; AID 434989; CHO/OX1R cells, Fluo-8 calcium fluorescence, orexin A; O43613;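 active = inhibition above its plate's threshold, mean inhibition of all tested compounds on the plate plus 3 SD, cut at about 37% in these data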
TAAR1 ag: agonists of human TAAR1; CHO RD-HGA16 TAAR1, Fluo-8 calcium fluorescence; vehicle wells 0%, saturating PEA agonist 100%; activation, % at 3 µM; Q96RJ0; 360,000 compounds, 0.99% hits; AID 624467;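 active = activation above the mean activation of all test compounds in the run plus 3 SD, cut at about 38% in these data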
Target sequence (Q96RJ0 whole entry, looked up): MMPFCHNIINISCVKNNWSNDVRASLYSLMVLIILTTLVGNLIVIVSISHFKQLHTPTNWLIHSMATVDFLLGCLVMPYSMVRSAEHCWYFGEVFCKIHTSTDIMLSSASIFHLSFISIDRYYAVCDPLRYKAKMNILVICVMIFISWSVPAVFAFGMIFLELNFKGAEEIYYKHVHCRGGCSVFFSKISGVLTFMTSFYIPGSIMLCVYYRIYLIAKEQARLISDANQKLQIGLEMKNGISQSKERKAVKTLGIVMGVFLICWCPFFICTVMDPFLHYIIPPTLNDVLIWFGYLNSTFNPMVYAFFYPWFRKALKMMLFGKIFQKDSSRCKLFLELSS
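Test system: RD-HGA16 (CHO) cells co-expressing Gα16 and hTAAR1 / Benchmarks: DMSO vehicle as 0%, PEA at EC100 as 100% / Repeats: no replicates (n 1) / Measure: % activation from peak over basal fluorescence ratio, DMSO-to-PEA scaled / Timing: 17-24 h plating, Fluo-8 75 min 37 °C, 30 min RT / Technique: kinetic Fluo-8 calcium fluorescence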
GalR3 antagonist: antagonists of human GalR3 | HEK293 GalR3-CNG cAMP membrane potential fluorescence; galR3 body fused to GalR1 C-terminus | O60755 | 360,000 compounds, 0.44% hits | inhibition, % at 3 µM;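 active = inhibition above the screen-wide average plus 3 SD, cut at about 13% in these data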;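 also: forskolin and galanin both at EC90 stimulate the cells; cAMP rise reported by CNG channel membrane potential dye signal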
Target sequence (O60755 1-299 limits assumed): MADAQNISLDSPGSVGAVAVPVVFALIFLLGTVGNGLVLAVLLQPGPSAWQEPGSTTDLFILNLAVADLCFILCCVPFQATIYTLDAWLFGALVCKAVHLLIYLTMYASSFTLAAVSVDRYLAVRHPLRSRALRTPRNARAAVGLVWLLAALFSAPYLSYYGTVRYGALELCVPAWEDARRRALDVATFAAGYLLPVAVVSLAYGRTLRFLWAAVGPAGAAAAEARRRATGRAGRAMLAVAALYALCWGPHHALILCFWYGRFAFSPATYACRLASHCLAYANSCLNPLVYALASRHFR
CHO parental Ca: signal in parental CHO cells, OX1R antagonist counter-screen. 330,000 compounds, 0.63% hits. AID 463079. inhibition, % at 5.6 µM. parental CHO-K1, ATP-induced calcium, Fluo-8 fluorescence;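 active = inhibition above that plate's mean sample inhibition plus 3 SD, cut at about 26% in these data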
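Material – parental CHO cells · Reagent – ATP stimulus · Compound – single nominal dose of 5.6 µM per compound · Detection – Fluo-8 fluorescence · Read-out basis – percent inhibition of calcium signal · Controls – ATP-challenged DMSO wells low, unchallenged DMSO wells high · Repeats – no replicates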
TAAR1 antagonist: human TAAR1 antagonism; Q96RJ0; CHO RD-HGA16 TAAR1, Fluo-8 calcium fluorescence, antagonist; inhibition, % at 3 µM; 360,000 compounds, 1.5% hits;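 active = inhibition above a per-plate cutoff, the mean inhibition of test compounds on that plate plus 3 SD, cut at about 49% in these data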
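System: RD-HGA16 CHO cells with stable hTAAR1 and Gα16 | Probe or stimulus: EC80 β-phenethylamine stimulus | Dosing: 3 µM, single point | Times: Dye loading 75 min at 37 °C, then 30 min room temperature | Measured by: Fluo-8 calcium-sensitive fluorescence | Read-out basis: % inhibition of agonist calcium response | Replicates: n of 1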
Of the large screens only hits and unclear results are named; the others gave an inactive call; ! = repeats disagree.

Cc1ccc(OCC(=O)NNC(=O)c2cc3ccccc3o2)cc1C	CHO parental Ca 49
Cc1nc2ccccc2nc(C)c1=NOCc1cccc(Cl)c1	none
COc1ccc(OC)c2[nH]c(=O)c(CCNC(=O)c3ccc4c(c3)OCO4)cc12	none
COCOCCn1cc(CN2CCS(=O)(=O)N(Cc3ccc(-c4ccc(C)cc4)cc3)C(C)C2=O)nn1 (stereo unspecified)	none (no result: OX1R antag-1, OX1R antag-2, CHO parental Ca)
COc1ccc(OCCSc2nc3ccccc3n2CCC(=O)O)cc1	OX1R antag-1 54.5
CS(=O)(=O)c1ccc(Sc2nc3ccccc3[nH]2)c([N+](=O)[O-])c1	OX1R antag-1 44.3
CCN(CC)c1ccc(/C=N/NC(=O)CNC(=O)c2ccccn2)cc1	none
O=C(Nc1ccc(S(=O)(=O)N2CCCC2)cc1)c1cccnc1	none
CCC(C)Sc1cc(-c2nc3ccc(C)cn3c2NCc2ccccc2)ccc1OC (stereo unspecified)	OX1R antag-2 73, CHO parental Ca 97, TAAR1 antagonist 72
CC(=O)C[C@@H](O)CC(=O)[C@@H]1OC(=O)CC/C=C\Cc2ccccc21	none
Cc1nnnn1-c1ccc(CC(=O)O)cc1	none
O=C(Nc1ccc(F)cc1)c1nc(S(=O)(=O)Cc2ccccc2)ncc1Cl	none
Cc1cc(NC(=O)c2ccc(Cl)c([N+](=O)[O-])c2)no1	CHO parental Ca 43
Cc1cc(NC(=O)Nc2ccccc2F)ccc1Br	TAAR1 antagonist 66
COc1ccc2nc(SCC(=O)NCc3ccc(F)cc3)[nH]c2c1	none
Cc1ccc(CNC(=O)Nc2ccc3c(c2)N(C)C(=O)CS3)cc1	none
O=C1CN(C(=O)COC(=O)[C@@H]2CC(O)CN2S(=O)(=O)c2ccc(Cl)cc2)c2ccccc2N1 (stereo partly specified)	none
COC(=O)c1cc(NC(=O)Nc2cccc(Cl)c2)ccc1Cl	OX1R antag-1 50.4, OX1R antag-2 46.5, TAAR1 antagonist 60.5
Cc1occc1-c1nnc(SCC(=O)N2CCOCC2)o1	none
Cc1cc(-c2nnc3n2N=C(c2ccccc2)CS3)n[nH]1	none
Cc1ccc2c(c1)/C(=N/OS(=O)(=O)c1ccccc1)CCS2	none
O=C(Nc1cccc(Cl)c1)C1CCCN(S(=O)(=O)c2ccc(F)cc2)C1 (stereo unspecified)	OX1R antag-1 42
Cc1nc2cc(S(=O)(=O)N(C)C)ccc2n1-c1ccccc1	none
Oc1[nH]c2ccccc2c1N=Nc1ccccc1F	TAAR1 ag 39.5
OC(CN(c1ccccc1)c1ccccc1)Cn1cnc2ccccc21 (stereo unspecified)	TAAR1 antagonist 57
Cc1cc(/C=C2\C(=N)N3C(SCc4ccccc4)=NSC3=NC2=O)c(C)n1Cc1ccccc1	none
COCCCNC1=C(Cl)C(=O)c2ccccc2C1=O	OX1R antag-1 56
CC1=CCC(/C=N\Nc2nnc3c(n2)[nH]c2ccccc23)CC1 (stereo unspecified)	OX1R antag-1 55.4 (no result: TAAR1 ag, GalR3 antagonist, TAAR1 antagonist)
CC(C)OCCCNC1=C(Cl)C(=O)c2ccccc2C1=O	OX1R antag-1 69
O=C(c1ccc(CS(=O)Cc2ccc(Cl)cc2)o1)N1CCN(c2ccccc2)CC1 (stereo unspecified)	none
O=C(CNC(=O)c1ccc(Br)cc1)c1ccccc1	none
CN(C)CCCN(C(=O)c1ccc2c(c1)CCCC2)c1nc2ccc(F)cc2s1	none
CCc1ccc(N/C(SCc2ccccc2C)=C(/C#N)C(=O)NCc2ccco2)cc1	TAAR1 antagonist 50.6
COc1ccc(Cl)cc1NC(=O)c1[nH]c(C)c(C(C)=O)c1C	none
CC(C)c1nnc(SCC(=O)N2CCc3ccccc32)n1C	none
O=C(C1CCCN1S(=O)(=O)c1cccc2nsnc12)N1CCN(c2ccccc2)CC1 (stereo unspecified)	none (no result: TAAR1 ag, GalR3 antagonist, TAAR1 antagonist)
O=C(C1CCCN1S(=O)(=O)c1cccc2nsnc12)N1CCN(c2ccc(F)cc2)CC1 (stereo unspecified)	none
NC(=O)C(=O)N/N=C/c1c2ccccc2cc2ccccc12	OX1R antag-1 82.0
O=C(CSc1nc(-c2cccs2)cc(C(F)(F)F)n1)NCc1ccco1	none
COc1ccc(NC(=S)N(CCCN2CCCC2)Cc2ccco2)cc1	none
CC1CN(S(=O)(=O)c2cccc(C(=O)NCC(c3cccs3)N3CCOCC3)c2)CC(C)O1 (stereo unspecified)	none (no result: OX1R antag-1, OX1R antag-2, CHO parental Ca)
COc1ccc(CCn2c(=N)c(C(=O)NCCN3CCOCC3)cc3c(=O)n4ccccc4nc32)cc1OC	OX1R antag-1 50.4
CCCCC[n+]1ccn(C2=C([O-])c3ccccc3C(=O)/C2=N\S(=O)(=O)c2ccc(Br)cc2)c1	none
CCNC(=O)COC(=O)CNC(=O)c1cc(Cl)cc([N+](=O)[O-])c1	OX1R antag-1 41
CC1CCN(CCCOc2ccc(Br)cc2Cl)CC1	TAAR1 ag 39
CC1C(=O)N(Cc2cn(CCC3OCCO3)nn2)CCS(=O)(=O)N1Cc1ccc(-c2ccc(Cl)cc2)cc1 (stereo unspecified)	TAAR1 antagonist 51.9 (no result: OX1R antag-1, OX1R antag-2, CHO parental Ca)
COc1ccc(CCNC(=O)c2ccc(CSc3ccc(Cl)cc3)o2)cc1OC	TAAR1 antagonist 65.9 (no result: OX1R antag-1, OX1R antag-2, CHO parental Ca)
C=CCN1C(=O)c2ccc(C(=O)OCC(=O)N(CC)C3CCS(=O)(=O)C3)cc2C1=O (stereo unspecified)	OX1R antag-1 42
C/C(CC(=O)Nc1ccc2c(c1)OCO2)=N\NC(=O)C(c1ccccc1)c1ccccc1	none
CCn1c(O)c(N=NC(=O)c2ccc(CSc3nncn3C)cc2)c2ccccc21	OX1R antag-1 70.3
O=C(Nc1ccccc1C(F)(F)F)c1ccccn1	none
Cc1cc2nc(C3CCCN(C(=O)NCc4ccccc4)C3)[nH]c2cc1C (stereo unspecified)	OX1R antag-1 61
CCCN1CCN(CCCNC(=O)CN2C(=O)c3cccnc3Oc3ccc(Cl)cc32)CC1	none
C[C@H]1[C@H](c2ccccc2)Oc2ccc(Cl)cc2S(=O)(=O)N1C[C@@H]1CCCN1C(=O)OC(C)(C)C	none (no result: OX1R antag-1, OX1R antag-2, CHO parental Ca)
O=C(CSc1nnc(-c2cccs2)n1Cc1ccccc1)NCc1ccc2c(c1)OCO2	OX1R antag-1 62.0
CC1CN(C(=O)c2cn3ccccc3n2)CC(C)O1 (stereo unspecified)	none
CCc1ccc(-c2nc(CSCC(=O)N3CCN(c4ncccn4)CC3)c(C)o2)cc1	OX1R antag-1 41.6
